# Compound activity: PubChem BioAssay, several laboratories
# NR2E3 ag-1 = NR2E3 (human) agonism; Q9Y5X4; GST-NR2E3/biotin-RetCOR TR-FRET, 1536-well; inhibition of corepressor binding, % at 4.78 µM; 320,000 tested, 0.12% active; AID 2300;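 active means percent inhibition above the cutoff of mean plus 3 SD of all tested compounds, set per screening campaign, cut at about 20% in these data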;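 further: 0% = DMSO wells and 100% = biotin wells as full block of FRET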
# Target sequence (Q9Y5X4 whole entry, looked up): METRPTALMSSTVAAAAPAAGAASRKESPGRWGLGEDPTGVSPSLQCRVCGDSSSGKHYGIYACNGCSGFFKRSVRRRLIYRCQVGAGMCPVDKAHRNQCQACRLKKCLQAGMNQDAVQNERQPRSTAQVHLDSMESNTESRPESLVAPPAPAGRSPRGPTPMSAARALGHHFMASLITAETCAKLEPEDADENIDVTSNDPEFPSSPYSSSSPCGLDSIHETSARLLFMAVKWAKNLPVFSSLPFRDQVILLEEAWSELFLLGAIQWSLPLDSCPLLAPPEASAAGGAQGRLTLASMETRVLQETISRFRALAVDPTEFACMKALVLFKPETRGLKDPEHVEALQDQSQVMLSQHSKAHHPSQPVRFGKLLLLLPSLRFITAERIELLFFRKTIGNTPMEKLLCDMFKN
#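 Test system – NR2E3–RetCOR corepressor complex · Quantity – NR2E3 fusion 1.35 nM · Buffer or medium – Tris pH 7.5 · Incubation – Compound–protein incubation for 5 h at 4 °C · Technique – TR-FRET, Eu(K)-anti-GST donor, streptavidin-D2 acceptor, ex 340, em 617/671 nm · Evaluation – percent inhibition of 671/617 nm emission ratio versus biotin and DMSO controls · Plate – 1536-well format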
# 697 NFkB inh = lowers PMA/ionomycin-induced NF-kB signal in 697 B cells | 697 B-cell NF-kB luciferase reporter, 16 h | inhibition, % at 4 µM | 330,000 tested, 0.33% active; in the data active means inhibition above about 35%
# Jurkat NFkB inh = inhibitors of the PMA/ionomycin-induced NF-kB reporter in Jurkat cells. inhibition, % at 4 µM. PMA/ionomycin-induced NF-kB luciferase reporter, luminescence. 330,000 tested, 0.53% active; in the data active means inhibition above about 50%
# NR2E3 ag-2 = human photoreceptor-specific nuclear receptor agonism; Q9Y5X4; CHO-S Gal4-NCOR/VP16-NR2E3 two-hybrid, luciferase; 360,000 tested, 0.35% active; inhibition of corepressor binding, % at 3.98 µM; AID 602229;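 active means inhibition above the mean of all tested compounds plus 3 SD, cut at about 70% in these data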;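 further: 0% = DMSO with NR2E3 transfected cells and 100% = cells lacking NR2E3 construct; higher means lower luciferase signal from less NR2E3 corepressor binding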
# aDG glyco act = alpha-DG glycosylation activation; AID 624168; Pro5-aDG cells, alpha-DG glycosylation AlphaScreen (IIH6); 0% Pro5, 100% B10-LARGE cell signal; 360,000 tested, 0.22% active; activation, % at 10 µM;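 active means activation of at least 8% versus controls, or a plate z-score of at least 8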;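 further: Pro5 are CHO cells carrying HIG-tagged alpha-DG that lacks glycosylation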
# MPTP inh = permeability transition pore inhibition; AID 602449; 360,000 tested, 1.4% active; isolated mouse mitochondria, Ca2+ swelling absorbance, 30 min; inhibition, % at 10 µM;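 active means inhibition of 50% or more, scaled per plate between neutral and stimulator controls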;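 further: 0% = DMSO wells given calcium and 100% = 1 mM EGTA wells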
# Jurkat NFkB conf = lowers PMA/ionomycin-induced NF-kB signal in Jurkat cells; Jurkat NF-kB luciferase, 16 h; shares compounds with Jurkat NFkB inh; 2,700 tested, 27% active; AID 435020; inhibition, % at 4 µM;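 active means inhibition reaching about 45% at 4 µM in either replicate, limit read from the data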;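 further: plate controls were PMA/ionomycin stimulated DMSO wells for no effect and unstimulated DMSO wells for full effect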
# 697 NFkB conf = inhibitors of the PMA/ionomycin-induced NF-kB reporter in 697 B cells, retest. shares compounds with 697 NFkB inh. 697 B-cell NF-kB luciferase, 16 h. inhibition, % at 4 µM. 2,000 tested, 35% active. AID 449746; in the data active means inhibition mostly above about 28%, no sharp cut-off; inactive means mostly below about 22%
# The depositor's hits bear a star; i = inactive; x = no result given. Hits are enriched below; roughly 2.4% of the tested compounds scored in any of these assays.
SMILES,NR2E3 ag-1,697 NFkB inh,Jurkat NFkB inh,NR2E3 ag-2,aDG glyco act,MPTP inh,Jurkat NFkB conf,697 NFkB conf
O=S1(=O)CCN(C2CCCCCC2)CC1,x,x,x,4.2,-0.3,-0.3,x,x
Fc1cccc(C2NN=C(c3ccccc3)S2)c1 (stereo not given),1.3,-299.5,-140.3,-97.3,-0.1,-0.8,x,-217.9
CC(NC(=O)CCNC(=O)c1ccco1)c1ccc(F)cc1 (stereo not given),3.4,13.6,4.1,9.0,-0.1,-1.7,x,x
COc1ccc(S(=O)(=O)NCc2ccncc2)cc1NC(=O)c1ccccc1,2.2,-44.3,30.3,-1.4,0.1,0.7,x,x
CCOC(=O)c1[nH]c(C)c(C(=O)OCC(=O)NC(C)c2ccc(F)cc2)c1C (stereo not given),-1.1,-69.1,60.0*,-61.0,-0.3,0.4,50.7*,x
Cc1nc(NCCc2ccc(S(N)(=O)=O)cc2)c2c3c(sc2n1)CCC3,1.1,-15.5,15.0,6.7,1.3,1.3,x,x
O=C1CN2C(=Nc3ccc(Br)cc3C2c2ccccc2)CCN1 (stereo not given),2.5,-13.5,2.8,7.7,0.3,1.5,x,x
CCCCn1c(=O)[nH]c2c(oc3ccccc32)c1=O,3.1,-25.7,-34.5,-12.2,0.2,1.0,x,x
Clc1ccc(-c2cnn3c(-c4ccncc4)ccnc23)cc1,2.9,-376.2,-159.1,-124.0,0.8,1.4,-88.8,-299.8
Nc1ccc(S(=O)(=O)NC(Cc2ccccc2)C(=O)O)cc1 (stereo not given),-1.6,14.2,12.5,-5.6,-0.2,0.0,x,x
COCCn1c(C)cc(C2=NNC(=NC3CC3)SC2)c1C,-4.3,68.4*,75.4*,92.4*,0.5,-1.4,93.7*,65.2*
CCOC(=O)c1c(C)[nH]c(C(=O)Nc2ccc3c(c2)OCO3)c1C,1.6,-153.6,-187.1,x,x,x,-94.4,x
Cn1cc(/C=C/C(=O)c2ccccc2)c2ccccc21,2.3,-271.8,-170.2,-113.5,-0.1,0.9,-41.1,-118.4
CCOc1ccccc1CNC(=O)c1cc2oc3ccccc3c2n1CC,-2.4,-279.9,-19.0,-29.2,1.5,0.7,x,-96.8
O=C(CN1CCN(S(=O)(=O)c2ccccc2F)CC1)Nc1ccccc1C(=O)c1ccccc1,0.8,10.7,5.3,13.7,-0.1,-1.1,x,x
COc1ccc(C(=O)N(C)Cc2cnn(Cc3ccccc3)c2)cc1S(=O)(=O)N1CCOCC1,0.9,-48.2,54.2*,-23.9,0.2,-2.4,44.3,x
O=C(c1cc([N+](=O)[O-])ccc1N1CCOCC1)N1CCN(c2ccccc2)CC1,-1.8,-53.6,73.7*,23.2,-0.3,-0.1,33.1,x
Cc1ccc(-c2c(C(=O)N/N=C/c3ccsc3)nnn2-c2nonc2N)cc1,0.2,12.3,6.6,-21.8,0.0,-1.4,x,x
Nc1ncc([N+](=O)[O-])cc1Br,-3.3,7.7,-4.5,27.5,0.1,0.0,x,x
Cc1ccc(NC(CC(=O)c2ccccc2)C(=O)O)cc1Cl (stereo not given),3.2,-254.1,-203.8,-104.6,0.1,1.7,-14.7,-21.6
O=c1oc2ccccc2c2oc3cc(O)c(O)cc3c12,-1.0,-132.5,-84.2,-124.5,0.1,18.8,x,x
CCc1ccc(-n2nc3cc(C)c(N)cc3n2)cc1,-1.7,-218.1,-167.1,-179.6,0.0,-0.1,-32.7,x
COc1ccc(C2=NN3C(C2)c2ccccc2OC32C(=O)N(C)c3ccccc32)cc1 (stereo not given),1.2,-306.0,-182.3,-207.1,-0.1,2.1,-139.2,-246.7
COc1cccc(CNC(=O)CSCC(=O)Nc2ccc(C)cc2)c1,-0.2,17.0,13.2,-10.8,0.0,-1.0,x,x
Cn1c(=O)c2c(ncn2CC(=O)N2CCN(C(=O)c3ccco3)CC2)n(C)c1=O,2.6,11.0,3.2,-10.8,0.2,-1.3,x,x
SMILES,NR2E3 ag-1,697 NFkB inh,Jurkat NFkB inh,NR2E3 ag-2,aDG glyco act,MPTP inh,Jurkat NFkB conf,697 NFkB conf
Cc1nn(-c2ccccc2)c(C)c1NC(=O)COC(=O)C1CC(=O)N(CCc2ccccc2)C1 (stereo not given),-1.4,7.6,13.7,-26.3,-0.2,-1.2,x,x
COc1ccc(-c2cc3ccc(OCC(C)=O)cc3oc2=O)cc1,5.0,-170.0,-154.4,-119.8,1.1,-0.9,-104.9,x
CC(=Nc1ccc(C)cc1)c1sc2ccccc2c1O,0.7,-386.6,-151.7,-148.5,0.0,0.4,-76.8,-144.3
O=C(NC(=S)Nc1c(Cl)cc(Cl)cc1Cl)c1ccccc1,x,x,x,-38.8,0.3,1.8,x,x
Nc1ccc(-n2nc3ccccc3n2)cc1,3.2,-75.4,-77.9,-61.0,0.1,3.3,x,x
COc1ccc(-c2ccc3ccccc3n2)cc1,1.4,-306.7,-179.9,-147.9,-0.2,0.2,-122.0,-286.4
Cc1ccc(S(=O)(=O)N(C(=O)c2ccncc2)c2ccc3oc4c(c3c2)CCCC4)cc1[N+](=O)[O-],-0.3,-4.0,8.2,-21.8,-0.2,1.9,x,x
COc1cccc(CNC(=O)c2cc3oc4ccccc4c3n2C)c1OC,1.6,-378.0,9.7,3.6,0.5,-2.7,x,i
O=S(=O)(NCC(c1cccnc1)N1CCN(Cc2ccccc2)CC1)c1cc(F)ccc1F (stereo not given),1.5,7.6,20.1,-9.9,0.2,-2.4,x,x
N#CC1(c2ccc(NC(=O)c3ccccc3F)cc2)CCCC1,-1.6,-281.5,-209.7,-148.1,0.3,0.2,-165.9,-213.8
CC1CCc2nc(NC(=O)C3COc4ccccc4O3)sc2C1 (stereo not given),3.2,-299.5,-88.9,-7.8,0.0,0.8,x,-333.6
COC(=O)/C(=C1/Oc2cc(C)oc(=O)c2S1)C(F)(F)F,6.9,-324.5,69.2*,45.1,-0.3,0.5,10.8,-197.5
Cc1oc(-c2ccc(-c3ccccc3)cc2)nc1CN(C)C1CCOC1 (stereo not given),-0.7,-311.1,-50.7,-151.5,0.1,0.9,x,-338.5
Clc1ccc(OCc2cc(-c3ccccc3)no2)c(Cl)c1,2.6,-466.4,-123.0,-120.1,0.0,4.1,x,-353.1
COc1cc2c(cc1OC)C(C)N(C(=O)[C@@H](NC(=O)c1ccccc1)C(C)C)CC2 (stereo not given in full),-1.5,8.4,-0.7,1.9,0.2,0.1,x,x
CC(C)(C)C(=O)Nc1ccc(C(=O)OC2CCCCC2)cc1,-0.2,-301.2,-189.0,-102.0,1.2,1.5,-164.3,-252.9
COc1ccc(NC(=S)Nc2ccc(Oc3ccccc3)cc2)cc1,-1.5,-2.1,8.2,3.3,-0.1,26.3,x,x
O=C(/C=C\Nc1ccc2c(c1)OCO2)c1ccc(Cl)s1,0.6,-406.5,-201.2,-61.8,0.9,0.6,-18.4,-105.8
O=C(c1cc2cc([N+](=O)[O-])ccc2s1)N1CCCCC1,-1.9,4.0,-12.8,-51.2,-0.1,-1.0,x,x
Cc1ccc(-c2cc3nc(C)cc(NCc4ccco4)n3n2)cc1,1.0,-255.9,-130.4,-94.1,0.2,1.2,x,-238.3
O=C(Nc1nc2ccc(Cl)cc2s1)[C@@H]1CCCN1C(=O)c1cccs1,1.2,-38.9,-30.7,28.3,0.0,3.1,x,x
c1ccc(Cn2ccc(-c3cnc(-c4ccccc4)s3)n2)cc1,-0.7,-191.9,-154.3,-118.4,0.1,0.1,-95.1,x
